Experimental data as given in ChEMBL document CHEMBL3864121, “Development of ebsulfur analogues as potent antibacterials against methicillin-resistant Staphylococcus aureus” (Bioorg Med Chem, 2016).
Converted amounts (≈) assume the structure as drawn. The source made the active and inactive calls. The rule behind the calls is not given here.

How the values were obtained:
Staphylococcus aureus [1] = assay: Antibacterial activity against methicillin-sensitive Staphylococcus aureus ATCC 6538 measured after overnight incubation by broth double-dilution method; assay type: functional
Method in brief: (§1)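 MIC by broth double-dilution in liquid Mueller-Hinton medium. Values are reported in µg/mL.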

Staphylococcus aureus [2] = assay: Antibacterial activity against methicillin-sensitive Staphylococcus aureus ATCC 25923 measured after overnight incubation by broth double-dilution method; assay type: functional; method in brief: as §1
Staphylococcus aureus [3] = assay: Antibacterial activity against methicillin-sensitive Staphylococcus aureus ATCC 29213 measured after overnight incubation by broth double-dilution method; assay type: functional; method in brief: as §1
Staphylococcus aureus [4] = assay: Antibacterial activity against methicillin-resistant Staphylococcus aureus ATCC 33591 measured after overnight incubation by broth double-dilution method; assay type: functional; method in brief: as §1
Staphylococcus aureus [5] = assay: Antibacterial activity against methicillin-resistant Staphylococcus aureus 1 measured after overnight incubation by broth double-dilution method; assay type: functional; method in brief: as §1
Staphylococcus aureus [6] = assay: Antibacterial activity against methicillin-resistant Staphylococcus aureus 2 measured after overnight incubation by broth double-dilution method; assay type: functional; method in brief: as §1
Staphylococcus aureus [7] = assay: Antibacterial activity against methicillin-resistant Staphylococcus aureus BRS3 measured after overnight incubation by broth double-dilution method; assay type: functional; method in brief: as §1
Staphylococcus aureus [8] = assay: Antibacterial activity against methicillin-resistant Staphylococcus aureus C1 measured after overnight incubation by broth double-dilution method; assay type: functional; method in brief: as §1
Staphylococcus aureus [9] = assay: Antibacterial activity against methicillin-resistant Staphylococcus aureus C2 measured after overnight incubation by broth double-dilution method; assay type: functional; method in brief: as §1
Staphylococcus aureus [10] = assay: Antibacterial activity against methicillin-resistant Staphylococcus aureus C7 measured after overnight incubation by broth double-dilution method; assay type: functional; method in brief: as §1
Staphylococcus aureus [11] = assay: Antibacterial activity against methicillin-resistant Staphylococcus aureus C14 measured after overnight incubation by broth double-dilution method; assay type: functional; method in brief: as §1
Staphylococcus aureus [12] = assay: Antibacterial activity against methicillin-resistant Staphylococcus aureus C16 measured after overnight incubation by broth double-dilution method; assay type: functional; method in brief: as §1
Staphylococcus aureus [13] = assay: Antibacterial activity against methicillin-resistant Staphylococcus aureus C19 measured after overnight incubation by broth double-dilution method; assay type: functional; method in brief: as §1
Staphylococcus aureus [14] = assay: Antibacterial activity against methicillin-resistant Staphylococcus aureus G1 measured after overnight incubation by broth double-dilution method; assay type: functional; method in brief: as §1
Staphylococcus aureus [15] = assay: Antibacterial activity against methicillin-resistant Staphylococcus aureus G6 measured after overnight incubation by broth double-dilution method; assay type: functional; method in brief: as §1
Staphylococcus aureus [16] = assay: Antibacterial activity against methicillin-resistant Staphylococcus aureus G12 measured after overnight incubation by broth double-dilution method; assay type: functional; method in brief: as §1
Staphylococcus aureus [17] = assay: Antibacterial activity against methicillin-resistant Staphylococcus aureus G14 measured after overnight incubation by broth double-dilution method; assay type: functional; method in brief: as §1
Staphylococcus aureus [18] = assay: Antibacterial activity against methicillin-resistant Staphylococcus aureus NRS4 measured after overnight incubation by broth double-dilution method; assay type: functional; method in brief: as §1
Staphylococcus aureus [19] = assay: Antibacterial activity against methicillin-resistant Staphylococcus aureus NRS51 measured after overnight incubation by broth double-dilution method; assay type: functional; method in brief: as §1
Staphylococcus aureus [20] = assay: Antibacterial activity against methicillin-resistant Staphylococcus aureus NRS77 measured after overnight incubation by broth double-dilution method; assay type: functional; method in brief: as §1
Staphylococcus aureus [21] = assay: Antibacterial activity against methicillin-resistant Staphylococcus aureus S14 measured after overnight incubation by broth double-dilution method; assay type: functional; method in brief: as §1
Staphylococcus aureus [22] = assay: Antibacterial activity against methicillin-resistant Staphylococcus aureus S17 measured after overnight incubation by broth double-dilution method; assay type: functional; method in brief: as §1
Staphylococcus aureus [23] = assay: Antibacterial activity against methicillin-resistant Staphylococcus aureus S22 measured after overnight incubation by broth double-dilution method; assay type: functional; method in brief: as §1
Staphylococcus aureus [24] = assay: Antibacterial activity against methicillin-resistant Staphylococcus aureus S24 measured after overnight incubation by broth double-dilution method; assay type: functional; method in brief: as §1
Staphylococcus aureus [25] = assay: Antibacterial activity against methicillin-resistant Staphylococcus aureus USA100 measured after overnight incubation by broth double-dilution method; assay type: functional; method in brief: as §1
Staphylococcus aureus [26] = assay: Antibacterial activity against methicillin-resistant Staphylococcus aureus USA200 measured after overnight incubation by broth double-dilution method; assay type: functional; method in brief: as §1
Staphylococcus aureus [27] = assay: Antibacterial activity against methicillin-resistant Staphylococcus aureus USA300 measured after overnight incubation by broth double-dilution method; assay type: functional; method in brief: as §1
Staphylococcus aureus [28] = assay: Antibacterial activity against methicillin-resistant Staphylococcus aureus USA600 measured after overnight incubation by broth double-dilution method; assay type: functional; method in brief: as §1
[29] = test system: Staphylococcus epidermidis; assay: Antibacterial activity against Staphylococcus epidermidis ATCC 35984 measured after overnight incubation by broth double-dilution method; assay type: functional; settings: RP62A
Method in brief: (§2)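 MIC by broth double-dilution in Mueller-Hinton medium. Re-testing at the time-kill inoculum used 1×10^6 CFU/mL.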

Enterococcus faecalis [30] = assay: Antibacterial activity against Enterococcus faecalis ATCC 29212 measured after overnight incubation by broth double-dilution method; assay type: functional; method in brief: as §2
Enterococcus faecalis [31] = assay: Antibacterial activity against Enterococcus faecalis ATCC 49533 measured after overnight incubation by broth double-dilution method; assay type: functional; method in brief: as §2
Enterococcus faecium = assay: Antibacterial activity against Enterococcus faecium BM4105-RF measured after overnight incubation by broth double-dilution method; assay type: functional; method in brief: as §1
Enterococcus = assay: Antibacterial activity against Vancomycin-resistant Enterococcus measured after overnight incubation by broth double-dilution method; assay type: functional; method in brief: as §1
Listeria monocytogenes = assay: Antibacterial activity against Listeria monocytogenes ATCC 19115 measured after overnight incubation by broth double-dilution method; assay type: functional; method in brief: as §2
[32] = test system: Mycolicibacterium smegmatis; assay: Antibacterial activity against Mycobacterium smegmatis MC2-155 measured after overnight incubation by broth double-dilution method; assay type: functional; settings: str. MC2 155; method in brief: as §1
Staphylococcus aureus [33] = assay: Bacteriostatic activity against methicillin-resistant Staphylococcus aureus S22 at 0.5 times MIC measured up to 3 to 6 hrs by time kill analysis; assay type: functional
Staphylococcus aureus [34] = assay: Bacteriostatic activity against methicillin-resistant Staphylococcus aureus S22 at MIC measured up to 3 to 6 hrs by time kill analysis; assay type: functional
Staphylococcus aureus [35] = assay: Bacteriostatic activity against methicillin-resistant Staphylococcus aureus S22 at 4 times MIC measured after 24 hrs by time kill analysis; assay type: functional
[36] = test system: Staphylococcus epidermidis RP62A; assay: Inhibition of thioredoxin reductase in Staphylococcus epidermidis ATCC 35984 assessed as induction of ROS production at 1 to 4 times MIC measured after 1 hr by DCFH-DA staining-based fluorescence microscopic analysis
Method in brief: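 Untreated cells served as the negative control and 1 mM H2O2 as the positive control. Cells were stained with DCFH-DA (40 µg/mL) and ROS were visualized by fluorescence microscopy.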

Staphylococcus aureus [37] = assay: Antibacterial activity against methicillin-resistant Staphylococcus aureus S22 using 1 10^6CFU/ml measured after overnight incubation by broth double-dilution method; assay type: functional

## CCCCCCn1sc2ccccc2c1=O
Staphylococcus aureus [1]
  MIC: 7.8 µg/mL (≈ 33.1 µM)
Staphylococcus aureus [2]
  MIC: 3.9 µg/mL (≈ 16.6 µM)
Staphylococcus aureus [3]
  MIC: 3.9 µg/mL (≈ 16.6 µM)
Staphylococcus aureus [4]
  MIC: 2 µg/mL (≈ 8.5 µM)
Staphylococcus aureus [5]
  MIC: 2 µg/mL (≈ 8.5 µM)
Staphylococcus aureus [6]
  MIC: 3.9 µg/mL (≈ 16.6 µM)
Staphylococcus aureus [7]
  MIC: 3.9 µg/mL (≈ 16.6 µM)
Staphylococcus aureus [8]
  MIC: 3.9 µg/mL (≈ 16.6 µM)
Staphylococcus aureus [9]
  MIC: 3.9 µg/mL (≈ 16.6 µM)
Staphylococcus aureus [10]
  MIC: 3.9 µg/mL (≈ 16.6 µM)
Staphylococcus aureus [11]
  MIC: 3.9 µg/mL (≈ 16.6 µM)
Staphylococcus aureus [12]
  MIC: 7.8 µg/mL (≈ 33.1 µM)
Staphylococcus aureus [13]
  MIC: 2 µg/mL (≈ 8.5 µM)
Staphylococcus aureus [14]
  MIC: 0.5 µg/mL (≈ 2.12 µM)
Staphylococcus aureus [15]
  MIC: 3.9 µg/mL (≈ 16.6 µM)
Staphylococcus aureus [16]
  MIC: 2 µg/mL (≈ 8.5 µM)
Staphylococcus aureus [17]
  MIC: 2 µg/mL (≈ 8.5 µM)
Staphylococcus aureus [18]
  MIC: 3.9 µg/mL (≈ 16.6 µM)
Staphylococcus aureus [19]
  MIC: 3.9 µg/mL (≈ 16.6 µM)
Staphylococcus aureus [20]
  MIC: 3.9 µg/mL (≈ 16.6 µM)
Staphylococcus aureus [21]
  MIC: ≤ 0.25 µg/mL
Staphylococcus aureus [22]
  MIC: 3.9 µg/mL (≈ 16.6 µM)
Staphylococcus aureus [23]
  MIC: 3.9 µg/mL (≈ 16.6 µM)
Staphylococcus aureus [24]
  MIC: 3.9 µg/mL (≈ 16.6 µM)
Staphylococcus aureus [25]
  MIC: 7.8 µg/mL (≈ 33.1 µM)
Staphylococcus aureus [26]
  MIC: 7.8 µg/mL (≈ 33.1 µM)
Staphylococcus aureus [27]
  MIC: 3.9 µg/mL (≈ 16.6 µM)
Staphylococcus aureus [28]
  MIC: 7.8 µg/mL (≈ 33.1 µM)
[29]
  MIC: 2 µg/mL (≈ 8.5 µM)
Enterococcus faecalis [30]
  MIC: > 125 µg/mL
Enterococcus faecalis [31]
  MIC: > 125 µg/mL
Enterococcus faecium
  MIC: 7.8 µg/mL (≈ 33.1 µM)
Enterococcus
  MIC: 2 µg/mL (≈ 8.5 µM)
Listeria monocytogenes
  MIC: 3.9 µg/mL (≈ 16.6 µM)
[32]
  MIC: 2 µg/mL (≈ 8.5 µM)
Staphylococcus aureus [33]
  Activity: Active
Staphylococcus aureus [34]
  Activity: Active
Staphylococcus aureus [35]
  Activity: Active
[36]
  Activity: Active
Staphylococcus aureus [37]
  Activity: Active
